According to ChEMBL document CHEMBL1125042, “Hypolipidemic activity of rifamycin derivatives” (J Med Chem, 1990):
Values after ≈ are worked out from the molar mass of the structure shown.

Key:
Rattus norvegicus [1] = experiment: Hypolipidemic activity was determined in male rats, cholesterol was determined in high-density lipoproteins at 100 mg/kg; type: functional, organism-based; parameters: dose 100 mg/kg
Summary of the method: (§1)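 Groups of eight male Wistar rats (200–230 g) dosed orally in PEG 400, either daily for 7 days (killed 24 h after the last dose) or for 4 days with a second dose on day 4 (killed 16 h later). Fasted 16 h. Paired sera pooled, lipoproteins separated by ultracentrifugation (1.006 and 1.040 g/cm³), HDL taken as the infranatant. Cholesterol measured enzymatically; % vs vehicle, mean ± SEM of four pools.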

Rattus norvegicus [2] = experiment: Hypolipidemic activity was determined in male rats, cholesterol was determined in high-density lipoproteins at 30 mg/kg; type: functional, organism-based; parameters: dose 30 mg/kg; summary of the method: as §1
Rattus norvegicus [3] = experiment: Hypolipidemic activity was determined in male rats, cholesterol was determined in low-density lipoproteins at 100 mg/kg; type: functional, organism-based; parameters: dose 100 mg/kg; summary of the method: as §1
Rattus norvegicus [4] = organism: Rattus norvegicus; settings: 30 mg/kg
Rattus norvegicus [5] = experiment: Hypolipidemic activity was determined in male rats, and serum cholesterol level was determined at 100 mg/kg
Rattus norvegicus [6] = experiment: Hypolipidemic activity was determined in male rats, and low-density lipoprotein level was determined at 30 mg/kg
Rattus norvegicus [7] = experiment: Compound was tested for hypolipidemic activity in male rats, cholesterol level was determined in serum at 30 mg/kg; type: functional, organism-based; parameters: dose 30 mg/kg
Summary of the method: (§2)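 Male Wistar rats (200–230 g), eight per group, were dosed orally in PEG 400 at 8 a.m. for 4 days, plus a second dose at 4 p.m. on day 4. Rats were fasted 16 h and killed 16 h after the last dose. Sera from pairs of rats were pooled. LDL (up to 1.040 g/cm³) was separated by ultracentrifugation and the HDL infranatant taken. Cholesterol was measured enzymatically. Results are % versus vehicle control, mean ± SEM of four pools, Student's t test.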

Rattus norvegicus [8] = experiment: Compound was tested for hypolipidemic activity in male rats, cholesterol was determined in serum at 100 mg/kg; type: functional; summary of the method: as §2
Rattus norvegicus [9] = experiment: Hypolipidemic activity was determined in male rats, and high-density lipoprotein level was determined at 100 mg/kg; type: functional; summary of the method: as §2
Rattus norvegicus [10] = experiment: Hypolipidemic activity was determined in male rats, and low-density lipoprotein level was determined at 100 mg/kg; type: functional; summary of the method: as §2
Staphylococcus aureus = experiment: Antibacterial activity against Staphylococcus aureus 10B; type: functional
Summary of the method: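 Agar dilution on DST agar with 2-fold drug dilutions. Inoculum of 10⁴ viable S. aureus 10B was taken from liquid-nitrogen stock, thawed 30 min and not subcultured. It was applied by multipoint replicator and incubated overnight at 37 °C. MIC is the lowest concentration inhibiting growth relative to control cultures.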

Rattus norvegicus [11] = organism: Rattus norvegicus; experiment: Hypolipidemic activity was determined in male rats, and high-density lipoprotein level was determined; type: functional; summary of the method: as §2
Rattus norvegicus [12] = organism: Rattus norvegicus; experiment: Hypolipidemic activity was determined in male rats, and low-density lipoprotein level was determined; type: functional; summary of the method: as §2
Rattus norvegicus [13] = organism: Rattus norvegicus; experiment: Compound was tested for hypolipidemic activity in male rats, cholesterol was determined in serum.; type: functional; summary of the method: as §2

Row | SMILES | Serum HDL-cholesterol (Rattus norvegicus [1]) | Serum HDL-cholesterol (Rattus norvegicus [2]) | Serum LDL-cholesterol (Rattus norvegicus [3]) | Serum cholesterol (Rattus norvegicus [4]) | Serum cholesterol (Rattus norvegicus [5]) | Serum LDL-cholesterol (Rattus norvegicus [6]) | Serum cholesterol (Rattus norvegicus [7]) | Activity (Rattus norvegicus [8]) | Activity (Rattus norvegicus [9]) | Activity (Rattus norvegicus [10]) | MIC (Staphylococcus aureus) | Activity (Rattus norvegicus [11]) | Activity (Rattus norvegicus [12]) | Activity (Rattus norvegicus [13])
1 | O=C(O)c1cccnc1 | -13% | -1% | -52% | -6% | -10% | -32% | – | – | – | – | – | – | – | –
2 | CCOC(=O)C(C)(C)Oc1ccc(Cl)cc1 | -34% | -13% | 14% | – | -30% | -8% | -15% | – | – | – | – | – | – | –
3 | CO[C@H]1/C=C/O[C@@]2(C)Oc3c(C)c(O)c4c(O)c(c(/C=N/N5CCN(C)CC5)c(O)c4c3C2=O)NC(=O)/C(C)=C\C=C\[C@H](C)[C@H](O)[C@@H](C)[C@@H](O)[C@@H](C)[C@H](OC(C)=O)[C@@H]1C [RIFAMPIN] | – | – | – | – | – | – | – | -30% | -27% | -31% | 0.003 µg/mL (≈ 0.00365 µM) | – | – | –
4 | COc1c(C)c2c3c4c1C(=O)C(=C(N1CCN(Cc5c(C)cc(C)cc5C)CC1)C4=O)NC(=O)/C(C)=C\C=C\C(C)C(O)C(C)C(O)C(C)C(OC(C)=O)C(C)C(OC)/C=C/OC(C)(O2)C3=O (stereo not given) | – | – | – | – | – | – | – | – | – | – | 1 µg/mL (≈ 1.08 µM) | -6% | 1% | -4%
